This passage reports inhibition results from PubChem BioAssay AID651572 (The Scripps Research Institute Molecular Screening Center, 2012).

SMILES strings stand for the structures. Several values for one entry are separate records, joined by “and”; a condition that tells them apart may be missing. Equal entries are not always repeated. Hit rate of the full screen: of about 360,000 compounds, about 950 (0.26%) were called active.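 Rule for the calls: active = inhibition above a per-plate limit, mean inhibition of low control wells plus 3 SD (cut at about 25% in these data); inactive = the rest.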 What follows is part of a selection rich in actives, with near analogues and random picks from the rest. A structure can be active in one record and inactive in another.

As a reminder, the inhibition is the relative decrease from the control value, in per cent.

Chain of ADP-ribosylation factor GTPase-activating protein 1 (Rattus norvegicus) (Q62848 1-136 limits assumed): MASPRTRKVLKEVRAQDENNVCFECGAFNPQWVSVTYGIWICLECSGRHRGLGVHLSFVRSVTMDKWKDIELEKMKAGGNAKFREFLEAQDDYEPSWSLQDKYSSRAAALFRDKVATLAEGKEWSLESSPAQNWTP

The target of this experiment is ADP-ribosylation factor GTPase-activating protein 1 (Rattus norvegicus) (UniProt Q62848). The experiment is described as follows: blockers of ARFGAP1-stimulated ARF1 GTP hydrolysis – biochemical, fluorescence polarization, GDP tracer, primary screen (AID 651572).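 Note: 0% = DMSO wells with enzyme and 100% = wells lacking Arfgap1.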 Conditions: GDP FP detection, at 16.5 µM, stronger effect = higher value. The essentials:
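Assay system: Rat Arfgap1 GAP domain (His6, aa 1-136), purified enzyme | Buffer or medium: HEPES 25 mM pH 7.5, NaCl 150 mM, MgCl2, DTT | Schedule: GTP hydrolysis reaction 2 h at 25 °C | Signal: FP of antibody-bound GDP Alexa 633 tracer, ex 620/em 688 nm | Measure: Percent inhibition of Arfgap1-stimulated GTP hydrolysis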
As to `O=C(CN1CCN(c2ccc(Cl)cc2)CC1)NCc1cccs1`, the inhibition is -5.05% (inactive). For the compound `COc1ccc(CNC(=O)C2CCN(C(=O)c3ccco3)CC2)cc1`, the inhibition was 9.83% (inactive).

As to `COC(=O)[C@]12C[C@H](CC(=O)NCc3ccc(OC)c(OC)c3)C(=O)N(Cc3ccccc3)C1=C[C@H](C(C)C)O[C@@H]2C1CC1`, the inhibition is 1.55% (inactive). For `O=C(C(=O)N1CCC(CNC(=O)c2cccnc2Cl)CC1)c1cccs1`, the inhibition is 12.7% (inactive). For the compound `c1ccc(-c2cc(-c3nnc4sc(-c5ccccn5)nn34)[nH]n2)cc1`, the inhibition was 37.4% (active). As for `COC(=O)C1=C(C)N(Cc2ccc(F)cc2)C(=S)NC1c1cccc(Cl)c1` (centres undefined), the figure is 0.22% (inactive); as for `Cc1ccc2nc(SCC(=O)Nc3cccc4ccccc34)nc(=O)n2c1`, 8.63% (inactive); as for `COc1ccc(NC(=O)N(C)C[C@@H]2OCCCC[C@@H](C)Oc3ccc(NC(=O)NC4CCCCC4)cc3C(=O)N([C@H](C)CO)C[C@@H]2C)cc1`, -0.56% (inactive). Take `CC(C)(C)NC(=O)CSc1nnc(NC(=O)CCc2ccccc2)s1`: the inhibition is 0.73% (inactive).

Take `COc1ccccc1OCc1nnc(SCC(N)=O)n1-c1ccccc1`: the inhibition is 3.32% (inactive). On to `O=C(O)CCn1cc(/C=C/C(=O)c2ccc(Cl)cc2)c(-c2cccc(Br)c2)n1`, for which the inhibition is 26.5% (active). In the case of `COc1ccccc1CCn1cnc(-c2ccccc2)c1C(C)C` it was 2.03% (inactive). As for `COC(=O)CSc1ncnc2c1cnn2-c1ccc(C)cc1C`, the figure is 8% (inactive). As for `COC(=O)c1cc2c(c3c4cc(F)ccc4n(S(=O)(=O)c4ccccc4)c13)C(=O)N(Cc1ccccc1OC)C2`, the figure is -6.31% (inactive). Consider `COC(=O)[C@]12C[C@H](CC(=O)NCCC(C)C)C(=O)N(CCc3ccc(OC)c(OC)c3)C1=C[C@H](C(C)(C)C)O[C@@H]2C`, for which the inhibition was 6.73% (inactive). For `CCc1c(-c2ccccc2OC)ncn1CCc1ccccc1OC`, the inhibition is 2.34% (inactive). As for `COC(=O)N1Cc2ccnnc2CC1c1ccccc1Br` (centres undefined), the figure is 0.38% (inactive). As for `CCOC(=O)c1ccc(NC(=O)c2c(NCc3ccccc3)[nH]c(=O)[nH]c2=O)cc1`, the figure is -10.9% (inactive); as for `Nc1ccc(S(=O)(=O)Nc2nccc(/C=C/c3ccc(Br)s3)n2)cc1`, 33.6% (active).

With `COc1ccc(NC(=O)c2ccccc2CC[N+](=O)[O-])cc1`, the inhibition is -2.01% (inactive). As for `CN(C)CCNC(=O)c1cccc(-c2cnc3c(NC=O)cc(-c4cccc(C(F)(F)F)c4)cn23)c1`, the figure is 5.54% (inactive).

For the compound `O=C(O)CCn1c(SCc2cc(=O)n3ccccc3n2)nc2ccsc2c1=O`, the inhibition is 9.88% (inactive). For `Cc1cc(OC(=O)NCCc2ccc(F)cc2)ccc1F`, the inhibition was 17% (inactive).

Regarding `C=CCN=C1NC(c2cccc(C(F)(F)F)c2)C(C(=O)OC)=C(C)N1C` (centres undefined), the inhibition is -13.8% (inactive). Consider `CC(=O)Nc1ccc(S(=O)(=O)Nc2nccc(/C=C/c3ccccc3F)n2)cc1`, for which the inhibition was -5.08% (inactive). In the case of `COc1cccc(CNC(=O)[C@H]2CCCN2C(=O)[C@H]2CCCN2C(=O)c2ccc(F)cc2)c1` it was 2.29% (inactive); in that of `Cc1ccc(NC(=O)c2ccc(Oc3ncccn3)cc2)cc1`, 25.6% (active); in that of `COc1ccc(CCNC(=O)CCC(=O)NC2CCCCC2)cc1OC`, 9.15% (inactive). As for `O=C(Nc1c(Cl)c(C2CC2)nn1-c1ccccc1)C(Cl)(Cl)Cl`, the inhibition is 1.34% (inactive). As for `Cn1c(=O)[nH]c(=O)c2c1nc(N1CCN(CCO)CC1)n2CCSc1nc2ccccc2s1`, the figure is 38.1% (active); as for `CC1CCN(S(=O)(=O)c2ccc3[nH]c(=O)ccc3c2)CC1`, -6.93% (inactive). In the case of `Cc1ccccc1C(=O)N[C@H](C(=O)N1CCC[C@H]1C(=O)NCc1ccccc1)C(C)C` it was -4.95% (inactive); in that of `C#C[C@]1(O)CC[C@H]2[C@@H]3CCC4=CC(=O)CC[C@@H]4[C@H]3CC[C@@]21CC`, -2.58% (inactive) and 25.1% (active). In the case of `COc1ccc(-c2ccccc2C2Cc3nnccc3CN2C(=O)Nc2ccccc2)cc1` (centres undefined) it was 0.85% (inactive). As for `COC(=O)[C@H](CC(C)C)NS(=O)(=O)c1c(F)cccc1F`, the inhibition was 4.12% (inactive). As for `C[C@H]1[C@H](c2ccccc2)Oc2cc(Br)ccc2S(=O)(=O)N1Cc1cccc(F)c1`, the figure is -1.97% (inactive).

In the case of `COC(=O)Cc1nnn2c1[C@H](C)[C@@H](OC)c1cc(Br)ccc1-2`, the inhibition was -3.05% (inactive). Consider `CC(C)c1ccc(/C=C/C(=O)NCCCN2CCOCC2)cc1`, for which the inhibition is -5.51% (inactive). Take `COc1ccc(S(=O)(=O)Nc2ccc3c(c2)C(=O)N([C@H](C)CO)C[C@H](C)[C@@H](CN(C)C)OCCCC[C@H](C)O3)cc1`: the inhibition was 1.2% (inactive).

With `CCC(=C/c1sc2ccc3ccccc3c2[n+]1C)/C=C1\Sc2ccc3ccccc3c2N1C`, the inhibition is 39.3% (active).

As for `Nc1ncnc2c1ncn2[C@@H]1O[C@H](C(=O)N[C@@H](CCc2ccccc2)C(=O)NCC(=O)N2CCOCC2)[C@@H](O)[C@H]1O`, the inhibition is -17.3% (inactive). As for `O=C(NC1CCCCC1)c1ccc(CNc2c(N3CCOCC3)c(=O)c2=O)cc1`, the figure is 26.4% (active); as for `Cc1ccc(NC(=O)N2c3ccccc3SC2c2ccco2)c(C)c1` (centres undefined), -11.2% (inactive). Regarding `O=C(NCc1ccccc1)c1ccc(CNc2c(N3CCCC3)c(=O)c2=O)cc1`, the inhibition was -4.58% (inactive). As for `COc1ccc(SSc2ccc(OC)cc2C(=O)O)c(C(=O)O)c1`, the figure is -0.05% (inactive).

Take `Cc1cccc(OCC(O)CN2CCN(S(=O)(=O)c3ccc(C)cc3C)CC2)c1` (centres undefined): the inhibition is 10.2% (inactive).

As to `CN1C(=O)C(Br)(Br)CC1c1cccnc1` (centres undefined), the inhibition was 15.5% (inactive). In the case of `Fc1ccc(-c2ccc(-c3nn4c(-c5ccco5)nnc4s3)o2)cc1` it was 3.63% (inactive). In the case of `O=C(O)c1ccc(COc2c(F)c(F)cc(F)c2F)o1` it was 5.24% (inactive).
